In the M2OR odorant receptor database:
Positions count from the first letter of the chain named.

Columns and labels:
Details in all cases: stereoisomer not certain
OR6C65 (Homo sapiens) = target: T1, OR6C65 (Homo sapiens) (UniProt A6NJZ3)
T1 sequence (whole entry): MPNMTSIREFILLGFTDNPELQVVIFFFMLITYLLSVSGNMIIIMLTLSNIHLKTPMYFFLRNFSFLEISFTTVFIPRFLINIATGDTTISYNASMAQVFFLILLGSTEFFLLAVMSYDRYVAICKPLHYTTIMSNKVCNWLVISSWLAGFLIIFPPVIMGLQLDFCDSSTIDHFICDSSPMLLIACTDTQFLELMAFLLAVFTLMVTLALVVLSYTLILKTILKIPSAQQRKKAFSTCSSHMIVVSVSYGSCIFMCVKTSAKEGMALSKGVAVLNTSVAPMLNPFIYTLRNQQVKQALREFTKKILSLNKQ
Method in brief: (§1)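 Values were gathered from published papers (main text and supplementary material), with extra details requested from the original authors when needed, and checked for typos and inconsistencies. Each receptor–molecule pair is called responsive (active) if the original authors judged the measured signal statistically different from baseline, and non-responsive (inactive) otherwise. Assay methods varied by source, often transient mammalian cell-line luciferase assays. Recorded details include cell line, G-protein, co-transfected protein and tags.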

OR6C68 (Homo sapiens) = target: T2, OR6C68 (Homo sapiens) (UniProt A6NDL8)
T2 sequence (whole entry): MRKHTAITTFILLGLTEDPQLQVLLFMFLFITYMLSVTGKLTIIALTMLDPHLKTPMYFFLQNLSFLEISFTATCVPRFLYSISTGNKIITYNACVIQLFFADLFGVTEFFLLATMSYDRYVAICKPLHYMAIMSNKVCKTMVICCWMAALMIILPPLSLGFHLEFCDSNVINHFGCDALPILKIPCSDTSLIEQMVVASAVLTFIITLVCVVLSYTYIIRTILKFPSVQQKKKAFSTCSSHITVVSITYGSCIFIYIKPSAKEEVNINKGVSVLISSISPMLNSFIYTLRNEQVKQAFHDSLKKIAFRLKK
Method in brief: as §1

OR6C70 (Homo sapiens) = target: T3, OR6C70 (Homo sapiens) (UniProt A6NIJ9)
T3 sequence (whole entry): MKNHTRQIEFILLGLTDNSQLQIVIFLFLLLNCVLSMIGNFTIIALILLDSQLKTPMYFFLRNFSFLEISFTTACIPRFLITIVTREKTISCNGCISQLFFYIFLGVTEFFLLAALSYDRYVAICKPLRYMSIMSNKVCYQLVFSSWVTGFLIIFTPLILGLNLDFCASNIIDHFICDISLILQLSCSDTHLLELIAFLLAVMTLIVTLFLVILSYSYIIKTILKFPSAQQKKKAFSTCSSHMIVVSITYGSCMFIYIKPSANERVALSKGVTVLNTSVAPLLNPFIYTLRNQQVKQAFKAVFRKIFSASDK
Method in brief: as §1

OR6C74 (Homo sapiens) = target: T4, OR6C74 (Homo sapiens) (UniProt A6NCV1)
T4 sequence (whole entry): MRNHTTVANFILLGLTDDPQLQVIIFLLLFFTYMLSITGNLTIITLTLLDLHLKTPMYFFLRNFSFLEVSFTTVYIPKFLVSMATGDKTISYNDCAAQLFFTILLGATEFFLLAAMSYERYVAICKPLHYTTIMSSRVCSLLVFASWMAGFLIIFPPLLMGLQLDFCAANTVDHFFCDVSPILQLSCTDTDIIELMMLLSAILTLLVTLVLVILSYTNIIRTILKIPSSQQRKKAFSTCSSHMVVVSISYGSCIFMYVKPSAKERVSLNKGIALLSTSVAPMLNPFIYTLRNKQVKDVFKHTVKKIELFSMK
Method in brief: as §1

OR6C75 (Homo sapiens) = target: T5, OR6C75 (Homo sapiens) (UniProt A6NL08)
T5 sequence (whole entry): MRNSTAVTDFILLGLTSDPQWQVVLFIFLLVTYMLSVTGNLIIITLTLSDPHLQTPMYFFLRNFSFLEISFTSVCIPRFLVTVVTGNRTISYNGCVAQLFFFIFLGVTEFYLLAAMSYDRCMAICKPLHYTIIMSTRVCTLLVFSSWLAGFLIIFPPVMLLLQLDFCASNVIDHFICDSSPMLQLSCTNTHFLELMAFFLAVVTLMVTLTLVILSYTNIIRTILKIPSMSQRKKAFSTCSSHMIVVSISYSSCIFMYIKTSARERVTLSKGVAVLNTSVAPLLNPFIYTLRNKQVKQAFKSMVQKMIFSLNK
Method in brief: as §1

OR6C76 (Homo sapiens) = target: T6, OR6C76 (Homo sapiens) (UniProt A6NM76)
T6 sequence (whole entry): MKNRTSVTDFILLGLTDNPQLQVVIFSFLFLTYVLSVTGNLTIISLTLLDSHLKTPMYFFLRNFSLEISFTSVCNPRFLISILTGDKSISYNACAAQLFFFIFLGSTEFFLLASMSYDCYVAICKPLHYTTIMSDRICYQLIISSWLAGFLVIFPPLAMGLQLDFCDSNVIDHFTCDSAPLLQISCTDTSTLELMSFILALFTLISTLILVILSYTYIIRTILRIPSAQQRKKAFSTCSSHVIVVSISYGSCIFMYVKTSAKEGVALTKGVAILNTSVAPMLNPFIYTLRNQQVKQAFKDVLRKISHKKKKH
Method in brief: as §1

OR6F1 (Homo sapiens) = target: T7, OR6F1 (Homo sapiens) (UniProt Q8NGZ6)
T7 sequence (whole entry): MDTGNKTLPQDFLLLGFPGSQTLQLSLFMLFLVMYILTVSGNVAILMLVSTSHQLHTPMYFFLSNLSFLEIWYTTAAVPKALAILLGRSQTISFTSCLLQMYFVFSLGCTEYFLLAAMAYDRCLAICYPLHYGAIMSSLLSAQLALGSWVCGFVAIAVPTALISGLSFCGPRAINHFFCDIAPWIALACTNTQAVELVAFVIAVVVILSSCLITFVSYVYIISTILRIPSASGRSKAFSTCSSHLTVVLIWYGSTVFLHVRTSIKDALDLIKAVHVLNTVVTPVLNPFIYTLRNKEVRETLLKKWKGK
Method in brief: as §1

OR6J1 (Homo sapiens) = target: T8, OR6J1 (Homo sapiens) (UniProt Q8NGC5)
T8 sequence (whole entry): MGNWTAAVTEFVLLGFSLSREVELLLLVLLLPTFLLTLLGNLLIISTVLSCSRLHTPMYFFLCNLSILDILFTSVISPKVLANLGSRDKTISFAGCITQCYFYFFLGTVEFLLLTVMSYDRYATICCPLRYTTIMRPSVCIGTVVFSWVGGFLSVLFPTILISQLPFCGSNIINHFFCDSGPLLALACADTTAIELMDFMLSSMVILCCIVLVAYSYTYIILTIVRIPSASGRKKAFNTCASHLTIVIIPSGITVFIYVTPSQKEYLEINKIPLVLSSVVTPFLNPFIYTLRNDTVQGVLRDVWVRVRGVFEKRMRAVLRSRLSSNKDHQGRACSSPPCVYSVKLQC
Method in brief: as §1

OR6K2 (Homo sapiens) = target: T9, OR6K2 (Homo sapiens) (UniProt Q8NGY2)
T9 sequence (whole entry): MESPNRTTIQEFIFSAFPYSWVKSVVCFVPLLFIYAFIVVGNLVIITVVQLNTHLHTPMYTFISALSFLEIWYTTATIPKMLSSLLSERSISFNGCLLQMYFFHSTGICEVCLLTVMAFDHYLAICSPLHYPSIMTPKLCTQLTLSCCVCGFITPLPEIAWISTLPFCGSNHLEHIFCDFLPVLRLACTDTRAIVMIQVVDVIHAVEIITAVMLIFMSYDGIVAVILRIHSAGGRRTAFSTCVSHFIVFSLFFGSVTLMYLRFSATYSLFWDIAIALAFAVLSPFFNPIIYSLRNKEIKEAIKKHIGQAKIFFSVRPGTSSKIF
Method in brief: as §1

OR6K3 (Homo sapiens) = target: T10, OR6K3 (Homo sapiens) (UniProt Q8NGY3)
T10 sequence (whole entry): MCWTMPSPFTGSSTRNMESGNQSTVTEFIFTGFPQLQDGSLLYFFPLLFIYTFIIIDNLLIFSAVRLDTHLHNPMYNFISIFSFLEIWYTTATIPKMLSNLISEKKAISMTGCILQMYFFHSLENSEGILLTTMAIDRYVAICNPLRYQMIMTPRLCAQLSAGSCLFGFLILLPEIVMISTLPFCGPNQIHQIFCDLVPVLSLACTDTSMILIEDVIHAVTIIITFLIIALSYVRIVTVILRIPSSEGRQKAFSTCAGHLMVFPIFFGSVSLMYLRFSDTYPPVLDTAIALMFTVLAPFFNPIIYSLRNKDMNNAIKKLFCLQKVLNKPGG
Method in brief: as §1

OR6K6 (Homo sapiens) = target: T11, OR6K6 (Homo sapiens) (UniProt Q8NGW6)
T11 sequence (whole entry): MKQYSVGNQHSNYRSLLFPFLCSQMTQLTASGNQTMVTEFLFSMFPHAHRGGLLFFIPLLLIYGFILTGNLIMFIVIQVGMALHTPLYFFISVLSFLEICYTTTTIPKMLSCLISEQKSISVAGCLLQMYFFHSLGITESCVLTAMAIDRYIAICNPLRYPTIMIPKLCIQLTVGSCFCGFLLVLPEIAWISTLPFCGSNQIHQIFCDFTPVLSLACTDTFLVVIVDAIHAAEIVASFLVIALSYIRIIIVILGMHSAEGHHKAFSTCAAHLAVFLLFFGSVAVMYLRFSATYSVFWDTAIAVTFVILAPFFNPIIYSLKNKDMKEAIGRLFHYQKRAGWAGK
Method in brief: as §1

OR6M1 (Homo sapiens) = target: T12, OR6M1 (Homo sapiens) (UniProt Q8NGM8)
T12 sequence (whole entry): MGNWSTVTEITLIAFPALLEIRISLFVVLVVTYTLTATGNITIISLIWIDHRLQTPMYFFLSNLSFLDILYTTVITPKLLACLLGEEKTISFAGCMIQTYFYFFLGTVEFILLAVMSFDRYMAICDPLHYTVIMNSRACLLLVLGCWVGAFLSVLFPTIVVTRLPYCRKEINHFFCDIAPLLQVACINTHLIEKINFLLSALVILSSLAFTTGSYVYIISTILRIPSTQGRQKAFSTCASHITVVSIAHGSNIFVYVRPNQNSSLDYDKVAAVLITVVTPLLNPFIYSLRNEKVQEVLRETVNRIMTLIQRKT
Method in brief: as §1

OR6M1 T276K = system: T13, OR6M1 T276K
T13 sequence (whole entry): T12 sequence (whole entry) with T276K
Method in brief: as §1

OR6N1 (Homo sapiens) = target: T14, OR6N1 (Homo sapiens) (UniProt Q8NGY5)
T14 sequence (whole entry): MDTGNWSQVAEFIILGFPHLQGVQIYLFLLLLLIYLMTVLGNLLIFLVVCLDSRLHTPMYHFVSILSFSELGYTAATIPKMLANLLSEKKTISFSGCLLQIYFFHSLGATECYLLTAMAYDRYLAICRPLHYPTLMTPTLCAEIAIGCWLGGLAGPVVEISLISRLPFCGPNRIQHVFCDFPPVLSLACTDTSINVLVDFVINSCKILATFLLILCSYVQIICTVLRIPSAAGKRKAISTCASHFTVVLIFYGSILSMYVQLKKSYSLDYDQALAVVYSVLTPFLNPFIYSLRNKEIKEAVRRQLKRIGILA
Method in brief: as §1

OR6N2 (Homo sapiens) = target: T15, OR6N2 (Homo sapiens) (UniProt Q8NGY6)
T15 sequence (whole entry): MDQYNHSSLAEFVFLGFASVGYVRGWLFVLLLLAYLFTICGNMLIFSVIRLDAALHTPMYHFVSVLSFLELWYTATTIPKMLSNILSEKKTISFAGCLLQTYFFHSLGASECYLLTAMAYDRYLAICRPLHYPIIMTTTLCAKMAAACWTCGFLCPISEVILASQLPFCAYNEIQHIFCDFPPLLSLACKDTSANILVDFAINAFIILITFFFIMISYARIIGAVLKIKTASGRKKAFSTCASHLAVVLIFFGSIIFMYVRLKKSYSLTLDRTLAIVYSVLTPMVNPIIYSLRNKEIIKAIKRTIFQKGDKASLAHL
Method in brief: as §1

OR6P1 (Homo sapiens) = target: T16, OR6P1 (Homo sapiens) (UniProt Q8NGX9)
T16 sequence (whole entry): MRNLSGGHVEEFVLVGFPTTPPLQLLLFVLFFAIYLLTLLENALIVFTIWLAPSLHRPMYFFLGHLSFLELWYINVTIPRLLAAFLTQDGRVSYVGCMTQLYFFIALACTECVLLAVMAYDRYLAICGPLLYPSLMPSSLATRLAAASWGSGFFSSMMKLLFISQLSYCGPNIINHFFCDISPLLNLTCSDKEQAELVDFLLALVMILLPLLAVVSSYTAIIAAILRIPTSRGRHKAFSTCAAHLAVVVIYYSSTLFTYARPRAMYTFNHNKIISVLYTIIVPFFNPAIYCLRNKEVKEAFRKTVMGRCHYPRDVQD
Method in brief: as §1

OR6Q1 (Homo sapiens) = target: T17, OR6Q1 (Homo sapiens) (UniProt Q8NGQ2)
T17 sequence (whole entry): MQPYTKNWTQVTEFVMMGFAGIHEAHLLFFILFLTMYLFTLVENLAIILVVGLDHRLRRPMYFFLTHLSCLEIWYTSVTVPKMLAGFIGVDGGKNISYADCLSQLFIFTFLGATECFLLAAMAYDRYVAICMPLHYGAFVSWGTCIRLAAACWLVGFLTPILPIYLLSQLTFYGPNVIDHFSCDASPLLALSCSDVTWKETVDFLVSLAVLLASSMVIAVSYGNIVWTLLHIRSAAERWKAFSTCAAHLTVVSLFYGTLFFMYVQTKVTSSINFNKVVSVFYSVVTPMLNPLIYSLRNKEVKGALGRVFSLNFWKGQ
Method in brief: as §1

Measured: odorant receptor agonist call

CCCCCCC=CCCC=O
inactive: all assays above
